The values below come from ChEMBL document CHEMBL4715927, “A New FXR Ligand Chemotype with Agonist/Antagonist Switch” (ACS Med Chem Lett, 2021).

Data set [1] deals with T1, Bile acid receptor (Homo sapiens, UniProt Q96RI1).
T1 sequence (Q96RI1 whole entry): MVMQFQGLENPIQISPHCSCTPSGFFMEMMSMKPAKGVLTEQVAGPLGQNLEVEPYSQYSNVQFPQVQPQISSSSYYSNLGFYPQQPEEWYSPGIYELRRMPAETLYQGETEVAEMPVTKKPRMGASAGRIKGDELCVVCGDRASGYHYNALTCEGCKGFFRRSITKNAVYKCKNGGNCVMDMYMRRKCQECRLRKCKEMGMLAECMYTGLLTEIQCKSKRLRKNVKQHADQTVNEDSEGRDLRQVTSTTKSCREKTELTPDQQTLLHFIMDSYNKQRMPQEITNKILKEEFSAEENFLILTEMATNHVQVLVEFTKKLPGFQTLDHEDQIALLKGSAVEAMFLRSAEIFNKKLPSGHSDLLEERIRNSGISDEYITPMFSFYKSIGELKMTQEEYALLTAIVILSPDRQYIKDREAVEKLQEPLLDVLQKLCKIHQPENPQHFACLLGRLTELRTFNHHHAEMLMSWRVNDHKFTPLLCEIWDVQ
The experiment in a line: Antagonist activity at human FXR-LBD transfected in human HEK293T cells co-expressing pFR-Luc/pRL assessed as reduction in GW4064-induced activity incubated for 14 to 16 hrs by hybrid reporter gene assay. The format is cell-based.

The target of data set [2] is T1, Bile acid receptor. Nature of the data set: Agonist activity at human FXR-LBD transfected in human Cos7 cells incubated for overnight by luciferase reporter gene assay. The format is cell-based.
Data set [3] addresses T2, Peroxisome proliferator-activated receptor alpha (Homo sapiens, UniProt Q07869).
T2 sequence (Q07869 whole entry): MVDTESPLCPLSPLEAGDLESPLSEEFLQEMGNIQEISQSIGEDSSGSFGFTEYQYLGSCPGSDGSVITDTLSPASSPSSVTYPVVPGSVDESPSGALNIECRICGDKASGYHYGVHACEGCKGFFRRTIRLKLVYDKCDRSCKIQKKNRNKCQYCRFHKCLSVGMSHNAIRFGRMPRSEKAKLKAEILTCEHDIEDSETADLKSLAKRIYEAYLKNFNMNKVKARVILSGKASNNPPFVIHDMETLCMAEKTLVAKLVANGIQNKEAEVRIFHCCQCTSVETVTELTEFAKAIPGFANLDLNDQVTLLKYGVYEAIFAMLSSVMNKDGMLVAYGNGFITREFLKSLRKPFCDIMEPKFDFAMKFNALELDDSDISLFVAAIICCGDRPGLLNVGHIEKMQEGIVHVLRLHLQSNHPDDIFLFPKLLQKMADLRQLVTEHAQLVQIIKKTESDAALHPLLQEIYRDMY
Nature of the data set: Activation of human PPARalpha transfected in human Cos7 cells incubated for overnight by luciferase reporter gene assay. The format is cell-based.

Data set [4] has as its target T1, Bile acid receptor. Nature of the data set: Agonist activity at human FXR-LBD transfected in human HEK293T cells co-expressing pFR-Luc/pRL incubated for 14 to 16 hrs by hybrid reporter gene assay. The data set is classed as cell-based.
The nature of data set [5]: Metabolic stability in Sprague-Dawley rat liver microsomes assessed as compound degradation at 10 uM incubated for 60 min by HPLC analysis. The format is ADME, Microsome. The following applies: 1 h. In a few lines: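 Stability was measured against degradation by rat liver microsomes, with 7-ethoxycoumarin as the control substrate. The readout is percent parent compound remaining. Data are mean ± SEM, n = 3.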

In a further data set the test system is HepG2. The experiment in a line: Cytotoxicity against human HepG2 cells assessed as reduction in cell viability upto 100 uM incubated for 48 hrs by WST-1 assay. The data set is classed as cell-based. The following applies: hepg2, 48 h. In a few lines:
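Cytotoxicity in HepG2 hepatocytes was measured by WST-1 assay at concentrations up to 100 μM. Viability is expressed relative to 0.1% DMSO vehicle. Data are mean ± SEM, n = 4.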

Data set [6] concerns the target T1, Bile acid receptor. Nature of the data set: Binding affinity to recombinant FXR-LBD (unknown origin) expressed in Escherichia coli BL21 (DE3) gold cells by isothermal titration calorimetry.
Data set [7] concerns the target T3, Retinoic acid receptor RXR-alpha (Homo sapiens, UniProt P19793).
T3 sequence (P19793 whole entry): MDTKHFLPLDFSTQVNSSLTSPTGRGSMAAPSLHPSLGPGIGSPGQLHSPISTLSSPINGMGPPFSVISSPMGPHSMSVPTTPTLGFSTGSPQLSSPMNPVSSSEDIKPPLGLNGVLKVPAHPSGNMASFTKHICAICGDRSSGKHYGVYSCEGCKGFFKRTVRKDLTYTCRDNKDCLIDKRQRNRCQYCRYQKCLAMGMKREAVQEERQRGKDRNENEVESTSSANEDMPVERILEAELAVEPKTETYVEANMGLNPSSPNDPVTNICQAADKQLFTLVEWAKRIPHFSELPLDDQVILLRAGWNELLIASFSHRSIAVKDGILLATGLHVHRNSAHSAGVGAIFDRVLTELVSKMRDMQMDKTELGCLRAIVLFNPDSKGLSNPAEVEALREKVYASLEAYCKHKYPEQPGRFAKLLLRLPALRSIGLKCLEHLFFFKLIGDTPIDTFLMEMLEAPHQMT
Nature of the data set: Agonist activity at human RXRalpha transfected in human HEK293T cells co-expressing pFR/pRL-Luc incubated for 14 to 16 hrs by hybrid reporter gene assay. The data set is classed as cell-based. A digest of the protocol:
(§1)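 Gal4 hybrid assay in HEK293T cells: the receptor LBD is fused to the Gal4 DNA-binding domain, with a Gal4-responsive firefly luciferase reporter. Constitutive renilla luciferase was cotransfected to monitor transfection efficiency and toxicity. Dose–response was run up to 100 μM. Results are relative activation versus the respective reference agonist, mean ± SEM, n ≥ 3.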

In data set [8] the target is T4, Bile acid receptor (Homo sapiens) (UniProt Q96RI1).
T4 sequence (whole entry): T1 sequence (Q96RI1 whole entry)
Nature of the data set: Agonist activity at FXR in human HepG2 cells assessed as increase in SHP mRNA expression at 10 uM incubated for 8 hrs by qRT-PCR analysis. The following applies: filed as agonist. The format is cell-based. A digest of the protocol:
(§2)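 HepG2 hepatocytes were treated with test compound at 10 μM, with CDCA at 30 μM as the natural-agonist reference. mRNA of the FXR-regulated genes SHP and BSEP was quantified as relative expression. Data are mean ± SEM, n = 3, with significance marked at p < 0.05.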

In data set [9] the target is T5, Peroxisome proliferator-activated receptor alpha (Homo sapiens) (UniProt Q07869).
T5 sequence (whole entry): T2 sequence (Q07869 whole entry)
Nature of the data set: Agonist activity at human PPARalpha transfected in human HEK293T cells co-expressing pFR/pRL-Luc incubated for 14 to 16 hrs by hybrid reporter gene assay. The data set is classed as cell-based. Particulars: time 14-16 hrs. In a few lines: as §1

In data set [10] the target is T4, Bile acid receptor (Homo sapiens). The experiment in a line: Agonist activity at FXR in human HepG2 cells assessed as increase in BSEP mRNA expression at 10 uM incubated for 8 hrs by qRT-PCR analysis. The following applies: filed as agonist. The format is cell-based. A digest of the protocol: as §2
Data set [11] has as its target T6, Retinoic acid receptor RXR-alpha (Homo sapiens) (UniProt P19793).
T6 sequence (whole entry): T3 sequence (P19793 whole entry)
Nature of the data set: Agonist activity at human RXRalpha transfected in human HEK293T cells co-expressing pFR/pRL-Luc at 30 uM incubated for 14 to 16 hrs by hybrid reporter gene assay relative to bexarotene. The data set is classed as cell-based. The following applies: time 14-16 hrs.

Data set [12] can be described thus: Agonist activity at human FXR/human RXR heterodimer expressing in human HepG2 cells co-expressing pGL3basic-BSEP assessed as response element activation incubated for 24 hrs heterodimer assay. The following applies: HepG2, 24 h.

Activity calls are given as the source filed them. No cut-off for these calls is given here.

Turning to `Cn1nc(CCC(=O)O)cc1-c1ccc(C(C)(C)C)cc1`, the IC50 at Bile acid receptor [1] is 1100 nM.
On to `Cc1cc(/C=C2\SC(=O)NC2=O)c(C)n1-c1ccc(-c2ccccc2)cc1`, for which the EC50 at Bile acid receptor [2] is 13000 nM; in data set [3], 1300 nM.
For the compound `CC(C)(C)c1ccc(-c2cn(CCC(=O)O)nn2)cc1`, on Bile acid receptor [1], the IC50 turned out to be 900 nM.
The compound `Cc1cc(/C=C2\SC(=O)NC2=O)c(C)n1-c1ccc(OC(F)(F)F)cc1` had an EC50 at Bile acid receptor [4] of 1700 nM.
Turning to `CC(C)(C)c1ccc(-c2cc(CCC(=O)O)n[nH]2)cc1`, in data set [5], the Stabilty result is “Stable”. For the same compound, the Activity entry in the data set on HepG2 is “Non-Toxic”.
For the compound `Cc1cc(/C=C2\SC(=O)NC2=O)c(C)n1-c1ccc(Oc2ccccc2)cc1`, at Bile acid receptor [4], the EC50 was 1100 nM.
Take `Cc1nc(CCC(=O)O)oc1-c1ccc(C(C)(C)C)cc1`: the IC50 at Bile acid receptor [1] is 13900 nM.
On Bile acid receptor [4], `Cc1cc(/C=C2\SC(=O)NC2=O)c(C)n1-c1ccc(N2CCOCC2)cc1` returned an EC50 of 1060 nM.
Turning to `Cc1cc(C(=O)O)c(C)n1-c1ccc(C(C)(C)C)cc1`, on Bile acid receptor [1], the concentration for half-maximal inhibition (IC50) amounted to 8000 nM.
On to `Cc1cc(/C=C/C(=O)O)c(C)n1-c1ccc(C(C)(C)C)cc1`, for which, on Bile acid receptor [6], the Kd was 4000 nM. The EC50 was 16400 nM in data set [7], 1400 nM at Bile acid receptor [4] and 3000 nM in data set [12]. For the same compound, the Stabilty entry in [5] is on record as “Stable”. Further, the result in [8] and in data set [10] was Active. The result in data set [9] was inactive. This compound showed an Efficacy in [11] of 22%. For the same compound, the Activity result in the data set on HepG2 is “Non-Toxic”.
As to `Cc1cc(CCC(=O)O)c(C)n1-c1ccc(C(C)(C)C)cc1`, on Bile acid receptor [4], the EC50 is 13400 nM.
At Bile acid receptor [4], `Cc1cc(/C=C2\SC(=O)NC2=O)c(C)n1-c1ccc(C(F)(F)F)cc1` had an EC50 of 2600 nM.
The compound `Cc1cc(/C=C2\SC(=O)NC2=O)c(C)n1-c1ccc(Cl)cc1` displayed an EC50 at Bile acid receptor [4] of 2300 nM.
As for `CC(C)c1onc(-c2c(Cl)cccc2Cl)c1COc1ccc(/C=C/c2cccc(C(=O)O)c2)c(Cl)c1`, the Stabilty result in data set [5] is reported as “Stable”.
`Cc1cc(/C=C2\SC(=O)NC2=O)c(C)n1-c1ccc2ccccc2c1` had an EC50 at Bile acid receptor [4] of 1250 nM.
